# TRPC6 act = activators of mouse TRPC6 channel | HEK293-TRPC6 membrane potential dye fluorescence; hits give high values | B-score at 10 µM | actives 0.13% (n = 310,000);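 active = B-score of the integrated fluorescence ratio above library mean plus 3 SD, and starting fluorescence ratio within library mean plus 5 SD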;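 also: higher score means more depolarization so channel activation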
# TRPC4 act = activators of mouse TRPC4 channel. HEK293 TRPC4beta/mu-opioid, Fluo4 calcium fluorescence; hits give high values. B-score at 10 µM. actives 0.49% (n = 310,000);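 active = B-score above 5 SD of library B-scores, and initial fluorescence ratio not above library mean plus 5 SD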;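 also: positive B-score marks a calcium rise read as TRPC4 activation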
# Target sequence (Q9QUQ5 whole entry, looked up): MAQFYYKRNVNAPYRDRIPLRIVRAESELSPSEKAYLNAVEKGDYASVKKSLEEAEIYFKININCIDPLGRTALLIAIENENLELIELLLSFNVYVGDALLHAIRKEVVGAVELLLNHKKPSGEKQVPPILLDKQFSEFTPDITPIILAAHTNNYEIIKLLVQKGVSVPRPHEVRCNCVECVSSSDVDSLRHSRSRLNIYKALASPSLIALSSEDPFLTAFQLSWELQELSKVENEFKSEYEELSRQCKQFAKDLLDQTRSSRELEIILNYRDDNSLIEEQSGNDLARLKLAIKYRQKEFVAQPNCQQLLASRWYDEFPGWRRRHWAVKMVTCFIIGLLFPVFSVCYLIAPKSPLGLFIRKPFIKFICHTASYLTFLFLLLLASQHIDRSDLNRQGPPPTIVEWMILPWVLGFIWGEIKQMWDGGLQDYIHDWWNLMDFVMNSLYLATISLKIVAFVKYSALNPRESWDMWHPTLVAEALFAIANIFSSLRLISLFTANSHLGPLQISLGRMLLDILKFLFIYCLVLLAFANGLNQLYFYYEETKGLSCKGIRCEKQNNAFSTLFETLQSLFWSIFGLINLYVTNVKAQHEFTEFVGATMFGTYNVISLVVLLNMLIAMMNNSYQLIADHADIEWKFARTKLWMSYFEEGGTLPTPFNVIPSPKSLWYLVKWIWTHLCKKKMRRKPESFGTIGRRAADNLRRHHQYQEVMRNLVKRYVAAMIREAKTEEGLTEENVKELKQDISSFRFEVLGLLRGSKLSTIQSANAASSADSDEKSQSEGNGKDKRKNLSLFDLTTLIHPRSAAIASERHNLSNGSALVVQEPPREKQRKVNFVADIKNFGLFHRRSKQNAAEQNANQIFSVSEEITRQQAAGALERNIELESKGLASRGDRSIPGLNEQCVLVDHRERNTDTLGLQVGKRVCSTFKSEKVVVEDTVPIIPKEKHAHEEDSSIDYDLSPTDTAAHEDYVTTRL
#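 System: HEK293 cells stably co-expressing mouse TRPC4beta and mu-opioid receptor; Schedule: Fluo4 dye loading 45 min at room temperature, 110 s recording; Detection: Fluo4 fluorescence, kinetic; Evaluation: B-scored integrated calcium fluorescence ratio; Controls: buffer (low) and maximal DAMGO (high).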
# TRPC4 inh = blocks the mouse TRPC4 cation channel | Q9QUQ5 | HEK293 TRPC4beta/mu-opioid, DAMGO-evoked Fluo4 calcium flux; hits give low values | B-score at 10 µM | actives 0.39% (n = 300,000) | AID 2247;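 active = B-score over 3 SD under the library average, no early fluorescence shift, positive overall ratio signal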
#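 Assay system: TRPC4beta/mu-opioid receptor HEK293 cell line; compound dosing: single concentration per test compound; detection: Fluo4 Ca2+ flux fluorescence; evaluation: per-well B score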
# TRPC6 inhibitor = mouse TRPC6 channel inhibition; Q61143; HEK293-TRPC6, membrane potential dye, ACh-evoked depolarization; hits give low values; B-score at 10 µM; actives 1.1% (n = 310,000);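 active = B-score under library mean minus 3 SD, initial fluorescence not abnormally high, positive integrated signal ratio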;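 also: B-score derived from integrated fluorescence ratio over the kinetic read; more negative B-score means stronger inhibition of depolarization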
# TRPC4 PAM = allosterically enhances the mouse TRPC4 cation channel. HEK293 TRPC4beta/mu-opioid, DAMGO EC20, Fluo-4 Ca2+ flux; hits give high values. B-score at 10 µM. actives 0.42% (n = 310,000). AID 2227;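 active = B-score of calcium response area above 5 SD of library B-scores, with initial fluorescence ratio within 5 SD of library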;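 also: B-score of integrated fluorescence ratio over time as area under calcium response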
# TRPC4 spec 2 = second selectivity test of TRPC6 inhibitors: effect on mouse TRPC4; shares compounds with TRPC6 inhibitor; HEK293 TRPC4/MOR, membrane potential dye fluorescence; channel activated by saturating DAMGO dose; inhibition, % at 10 µM; actives 42% (n = 920);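 active = compounds whose fluorescence signal differed from control wells by over 3 SD, either direction, in both duplicate plates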
# TRPC4 spec = tests whether TRPC6 inhibitors also affect mouse TRPC4; activity change, negative = inhibition, % at 10 µM; HEK293 TRPC4/mu-opioid, membrane potential fluorescence; shares compounds with TRPC6 inhibitor; actives 61% (n = 920);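 active = rise or fall in signal beyond 3 SD of buffer-only wells in both replicate plates, either sign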;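 also: integrated kinetic ratio of fluorescence range over baseline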
# HEK293 MPD ctr 2-1 = second check of TRPC6 inhibitor effects in parental HEK293 cells | shares compounds with TRPC6 inhibitor | parental HEK293 membrane potential dye fluorescence; maximal acetylcholine challenge after compound addition | signal change vs control, % at 10 µM | actives 31% (n = 920) | AID 2779;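 active = membrane potential signal moving either way by over 3 SD of the maximum-effect control, in both duplicate plates, meaning non-specific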
# HEK293 MPD ctr-1 = counter-screen for TRPC6 inhibitors: effect in parental HEK293 cells | shares compounds with TRPC6 inhibitor | AID 2780 | parental HEK293 membrane potential dye fluorescence | actives 60% (n = 920) | membrane potential signal change, % at 10 µM;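 active = membrane potential signal shifting up or down by more than 3 SD of buffer-only wells, on both duplicate plates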
# HEK293 MPD ctr-2 = parental HEK293 nonspecific activity of TRPC6 modulators; membrane potential dye fluorescence; membrane potential signal change, % at 10 µM; actives 51% (n = 2,400); shares compounds with TRPC6 inhibitor;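 active = membrane potential signal moves up or down beyond 5 SD from buffer-only wells, on both duplicate plates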
# HEK293 MPD ctr 2-2 = second counter-screen for TRPC6 modulators: effect in parental HEK293 cells; shares compounds with TRPC6 inhibitor; membrane potential dye fluorescence; after compound, maximal acetylcholine stimulation; actives 14% (n = 2,400); inhibition, % at 10 µM;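 active = membrane potential signal drops by more than 5 SD from the mean control signal, in both duplicate plates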;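 also: plate controls were acetylcholine ECmax control wells for no effect and buffer only wells for full effect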
# TRPC4/MOR mod = tests whether TRPC6 modulators also affect mouse TRPC4. shares compounds with TRPC6 inhibitor. HEK293 TRPC4/mu-opioid, membrane potential fluorescence. actives 69% (n = 2,400). percent change from control (negative = decrease, positive = increase), % at 10 µM;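 active = membrane potential signal moved up or down beyond 5 SD of buffer control wells, in both duplicate plates, actives on both sides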;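 also: plate controls were assay buffer wells for no effect and DAMGO maximal-effect wells for full effect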
# TRPC4/MOR inh 2 = mouse TRPC4 off-target activity of TRPC6 modulators, second screen. shares compounds with TRPC6 inhibitor. HEK293 TRPC4/mu-opioid, membrane potential dye fluorescence; stimulated with maximal-effect DAMGO. inhibition, % at 10 µM. actives 55% (n = 2,400). AID 488928;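 active = drop in membrane potential signal beyond 5 SD of the control wells in both duplicate plates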;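 also: TRPC4 counter screen for TRPC6 hits run under conditions tuned for TRPC6 not TRPC4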
# TRPC6 block conf = confirmation of mouse TRPC6 inhibitors; AID 488960; shares compounds with TRPC6 inhibitor; HEK293-TRPC6, membrane potential dye, ACh-evoked depolarization; inhibition, % at 10 µM; actives 43% (n = 3,300);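 active = fluorescence ratio falls more than 5 SD below the full-stimulation control mean, in both duplicate runs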;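 also: integrated fluorescence ratio of peak minus minimum over baseline after agonist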
# TRPC6 act confirm = confirmation of mouse TRPC6 activators | shares compounds with TRPC6 inhibitor | HEK293-TRPC6 membrane potential dye fluorescence, FDSS | activation, % at 10 µM | actives 11% (n = 2,800);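 active = ratio signal rise beyond 5 SD above unstimulated control wells' mean, seen in both duplicate runs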;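 also: plate controls were buffer EC0 wells for no effect and acetylcholine ECmax response for full effect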
# * marks the source's active call; other numbers are inactive results; i = inactive; x = no result given. Hits are enriched below; roughly 2.3% of the tested compounds scored in any of these assays.
SMILES,TRPC6 act,TRPC4 act,TRPC4 inh,TRPC6 inhibitor,TRPC4 PAM,HEK293 MPD ctr-2,HEK293 MPD ctr 2-2,TRPC4/MOR mod,TRPC4/MOR inh 2,TRPC6 block conf,TRPC6 act confirm,others
C=CC[N+]1(CC#CCOC(c2ccccc2)c2ccccc2)CCOCC1,i,i,i,-5.5*,i,i,i,-16%*,i,37%*,i,
COc1ccc(C2c3c(ncn(CCN4CCOCC4)c3=N)Oc3ccc4ccccc4c32)cc1OC (stereo not drawn),i,i,i,-5.1*,i,204%*,i,34%*,40%*,i,x,
Cc1c(C)[n+](=O)c2c(n1[O-])CCCCC2,i,i,i,-7.7*,i,x,x,x,x,i,i,TRPC4 spec 2=i;TRPC4 spec=i;HEK293 MPD ctr 2-1=i;HEK293 MPD ctr-1=i
CC(C)n1c(SCC(N)=O)nc2c1c(=O)n(C)c(=O)n2C,i,i,i,i,i,x,x,x,x,x,x,
CN(C)C(=O)C(CCN1CCC(O)(c2ccc(Cl)cc2)CC1)(c1ccccc1)c1ccccc1,i,50*,i,-5.4*,i,115%*,i,78%*,112%*,61%*,x,
COc1ccc2ccccc2c1CNC(C)CCc1ccccc1 (stereo not drawn),i,i,i,-7.8*,i,x,x,x,x,53%*,x,TRPC4 spec 2=34%*;TRPC4 spec=90%*;HEK293 MPD ctr 2-1=i;HEK293 MPD ctr-1=56%*
COCCCNC(=O)C1CCC(CNS(=O)(=O)c2ccc(C)cc2)CC1 (stereo not drawn),i,i,i,-6.3*,i,99%*,i,22%*,i,i,i,
CC(OC(=O)c1cc(Br)ccc1O)C(=O)NC1(C#N)CCCCC1 (stereo not drawn),i,i,i,i,i,x,x,x,x,x,x,
COc1ccc(NC(=O)CN2CCC(n3c(C)nc4cc(F)ccc43)CC2)c(OC)c1,i,i,i,i,i,x,x,x,x,x,x,
Clc1cccc(-c2nc(NCCCN3CCOCC3)c3ccccc3n2)c1,i,i,i,i,i,x,x,x,x,x,x,
O=C(N/N=C1/SCC(=O)N1Cc1ccco1)c1ccccc1F,i,i,i,i,i,x,x,x,x,x,x,
Cc1cc(Cl)cc(C)c1OCCn1ccnc1,i,i,i,i,i,x,x,x,x,x,x,
CCN(CC)c1ccc(S(=O)(=O)N2CCCCC2)cc1NC(=O)C1CCC1,12*,i,i,-5.5*,i,i,i,22%*,30%*,76%*,96%*,
CS(=O)(=O)N1CCC(C(=O)Nc2ccc(F)cc2)CC1,i,i,i,i,i,x,x,x,x,x,x,
